Series [1] relates to Hepatitis C virus. The experiment in a line: Antiviral activity against Hepatitis C virus harboring […] A156V mutant infected in human HuH7 by luciferase reporter gene assay. It is filed as functional, organism-based. Particulars: Hepacivirus hominis; Huh-7.
Series [2] concerns Rattus norvegicus. The experiment in a line: Toxicity in rat assessed as decrease in body weight at 1000 mg/kg/day after 5 days. The series is classed as organism-based. As to conditions: in vivo, 120 h.
For series [3], the system named is Hepatitis C virus. The experiment in a line: Antiviral activity against Hepatitis C virus harboring NS5B S282T mutant infected in human HuH7 by luciferase reporter gene assay. It is filed as functional, organism-based. Particulars: Hepacivirus hominis; Huh-7.
Series [4] deals with Homo sapiens. The series can be described thus: Toxicity in human assessed as grade-3 adverse events at 300 to 1250 mg, po bid for 5 days followed by morning dose on day 6. It is filed as organism-based. Particulars: in vivo, 120 h. The procedure, abridged:
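Oral b.i.d. dosing for 5 days plus a single morning dose on day 6, in a hydroxypropyl-β-cyclodextrin vehicle. Healthy volunteers received 300, 1000 or 1250 mg; HCV genotype 1-infected patients received 500 or 1000 mg. Monitoring covered adverse events graded by severity, laboratory parameters, vital signs, food consumption, appetite and ECG.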

Series [5] relates to Hepatitis C virus. The experiment in a line: Antiviral activity against Hepatitis C virus genotype 1b harboring NS5B NNI-1 site P495L mutant infected in human HuH7 by luciferase reporter gene assay relative to wild-type HCV genotype 1b. It is filed as functional, Hepacivirus hominis, Huh-7.
Series [6] deals with Hepatitis C virus. The experiment in a line: Antiviral activity against Hepatitis C virus genotype 1a infected in po dosed human assessed as decrease in HCV RNA level administered bid for 5 days followed by morning dose on day 6. The series is classed as functional, organism-based. Particulars: Hepacivirus hominis; subtype 1a. Summed up:
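HCV genotype 1-infected patients received oral b.i.d. doses of 500 mg or 1000 mg in a hydroxypropyl-β-cyclodextrin vehicle for 5 days, plus a morning dose on day 6. The read-out was the median maximum decrease in HCV RNA from baseline in GT1a patients with data up to Day 6.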

The subject of series [7] is Hepatitis C virus. The series can be described thus: Antiviral activity against Hepatitis C virus genotype 1a infected in human assessed as log10 reduction in HCV RNA level at 1000 mg, po bid for 5 days followed by morning dose on day 6 relative to control. The series is classed as functional, Hepacivirus hominis, subtype 1a. Summed up: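 Oral b.i.d. dosing of HCV genotype 1-infected patients at 500 mg or 1000 mg for 5 days, plus a morning dose on day 6, in hydroxypropyl-β-cyclodextrin vehicle. Read-out was the median maximum decrease in plasma HCV RNA from baseline (log10), using patients with HCV RNA data available up to Day 6.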

Series [8] is described as follows: Cytotoxicity against human HepG2 cells after 3 days by resazurin-based fluorescence analysis. The series is classed as cell-based.
The subject of series [9] is Hepatitis C virus. The series can be described thus: Antiviral activity against wild-type Hepatitis C virus Con 1b infected in human HuH7 by transient replicon assay. It is filed as functional, organism-based, Hepacivirus hominis. As to conditions: isolate Con1, Huh-7.

Active and inactive are the calls of the source. The calls are words filed in the database; no cut-off is given here.

For the compound `COc1ccc2c(c1)C=C1Cn3c-2c(C2CCCCC2)c2ccc(cc23)C(=O)NS(=O)(=O)N(C)CCOCCN(C)C1=O` [TMC-647055], the outcome in series [1] and in series [3] was Active. Moreover, the Activity result was “Toxic” in [2], “Non-toxic” in series [4] and “Dose-dependent effect” in [6]. In series [5], the “fold change (FC)” value is reported as 371. In addition, the FC in [7] came out at 2.4. In addition, the CC50 at 72 h in [8] was over 50 µM. In [9], this compound displayed an EC50 of 51 nM.
